Measurements reported in publication PMC10907882 (Pharmacology Research & Perspectives, 2024).

What was measured:
[1] = twice‐daily dosing for 2 weeks; healthy elderly and patients with mild to moderate Alzheimer's disease; cited from earlier work
[2] = target: T1, human calpain‐1 (Homo sapiens, UniProt P07384); assay: In vitro calpain assay; type: biochemical; conditions: read-out: K i for human calpain‐1; purified human calpain‐1; means ± SEM of three experiments or single experiment
T1 sequence (P07384 1-714): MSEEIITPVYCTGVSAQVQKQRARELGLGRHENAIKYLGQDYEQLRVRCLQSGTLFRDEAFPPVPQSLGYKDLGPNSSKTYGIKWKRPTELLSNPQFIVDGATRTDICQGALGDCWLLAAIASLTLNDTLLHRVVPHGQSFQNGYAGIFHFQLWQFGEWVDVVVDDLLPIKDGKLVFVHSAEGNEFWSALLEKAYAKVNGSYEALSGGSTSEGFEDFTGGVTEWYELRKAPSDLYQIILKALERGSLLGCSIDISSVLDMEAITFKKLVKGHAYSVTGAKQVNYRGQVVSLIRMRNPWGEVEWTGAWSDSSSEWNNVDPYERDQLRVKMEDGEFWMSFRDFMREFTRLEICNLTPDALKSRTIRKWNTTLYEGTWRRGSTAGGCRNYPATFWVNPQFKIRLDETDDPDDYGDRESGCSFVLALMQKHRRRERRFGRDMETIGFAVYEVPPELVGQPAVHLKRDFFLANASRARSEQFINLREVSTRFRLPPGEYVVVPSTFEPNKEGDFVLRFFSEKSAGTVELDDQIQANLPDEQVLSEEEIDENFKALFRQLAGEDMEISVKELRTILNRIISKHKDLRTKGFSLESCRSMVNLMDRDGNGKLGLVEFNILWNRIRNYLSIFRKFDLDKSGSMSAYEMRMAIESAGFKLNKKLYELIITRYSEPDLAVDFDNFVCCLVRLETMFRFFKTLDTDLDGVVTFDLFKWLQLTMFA
T1 sequence (P04632 1-268 partner): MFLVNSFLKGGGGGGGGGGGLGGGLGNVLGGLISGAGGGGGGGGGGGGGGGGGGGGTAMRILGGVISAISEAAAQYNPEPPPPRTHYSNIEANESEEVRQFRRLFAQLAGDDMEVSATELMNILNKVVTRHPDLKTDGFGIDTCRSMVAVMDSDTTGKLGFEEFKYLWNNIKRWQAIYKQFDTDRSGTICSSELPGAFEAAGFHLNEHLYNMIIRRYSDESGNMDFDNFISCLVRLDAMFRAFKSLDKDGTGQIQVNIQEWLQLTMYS
Procedure, shortened: (§1)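 Enzymes were purified human erythrocyte calpain-1 (8 μg) or bacterially expressed recombinant human calpain-2. Buffer was 60 mM imidazole-HCl pH 7.3 with 5 mM CaCl₂, 5 mM cysteine, 2.5 mM β-mercaptoethanol, 0.5 mM Suc-Leu-Tyr-AMC and test compound (0–20 μM). Reactions were started with enzyme and run at 30°C for 15 min, reading AMC fluorescence (380/450 nm) every 30 s. IC50 came from sigmoidal fits of linear rates; Ki from mean IC50 assuming competitive binding.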

[3] = target: T2, rec human calpain‐2 (Homo sapiens, UniProt P17655); assay: In vitro calpain assay; type: biochemical
T2 sequence (P17655 1-700): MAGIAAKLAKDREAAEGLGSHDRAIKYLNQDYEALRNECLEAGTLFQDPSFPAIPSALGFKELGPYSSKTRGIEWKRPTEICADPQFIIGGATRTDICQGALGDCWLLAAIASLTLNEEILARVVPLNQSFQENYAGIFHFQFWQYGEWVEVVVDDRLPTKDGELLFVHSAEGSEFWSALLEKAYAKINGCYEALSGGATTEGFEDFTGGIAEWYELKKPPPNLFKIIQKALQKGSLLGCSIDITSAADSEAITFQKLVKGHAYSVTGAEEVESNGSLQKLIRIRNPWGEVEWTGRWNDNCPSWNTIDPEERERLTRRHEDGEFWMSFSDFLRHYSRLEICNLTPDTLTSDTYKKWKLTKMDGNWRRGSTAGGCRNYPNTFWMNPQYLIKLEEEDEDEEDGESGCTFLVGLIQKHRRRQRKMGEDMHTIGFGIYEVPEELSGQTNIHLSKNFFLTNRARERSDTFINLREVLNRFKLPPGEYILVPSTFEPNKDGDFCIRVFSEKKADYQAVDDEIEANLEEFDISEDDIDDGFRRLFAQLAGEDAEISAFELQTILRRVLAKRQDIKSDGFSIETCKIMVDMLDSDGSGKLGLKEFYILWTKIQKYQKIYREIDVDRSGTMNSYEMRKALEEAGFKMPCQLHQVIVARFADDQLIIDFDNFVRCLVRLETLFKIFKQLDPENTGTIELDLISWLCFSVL
Procedure, shortened: as §1

[4] = target: T3, mouse calpain‐1 (Mus musculus, UniProt O35350); assay: Ex‐vivo calpain assay, mouse pons‐cerebellum membrane fractions, 20 μM calcium; type: biochemical; conditions: read-out: IC50 for mouse calpain‐1, endogenous brain calpain‐1, membrane fractions
T3 sequence (O35350 1-713): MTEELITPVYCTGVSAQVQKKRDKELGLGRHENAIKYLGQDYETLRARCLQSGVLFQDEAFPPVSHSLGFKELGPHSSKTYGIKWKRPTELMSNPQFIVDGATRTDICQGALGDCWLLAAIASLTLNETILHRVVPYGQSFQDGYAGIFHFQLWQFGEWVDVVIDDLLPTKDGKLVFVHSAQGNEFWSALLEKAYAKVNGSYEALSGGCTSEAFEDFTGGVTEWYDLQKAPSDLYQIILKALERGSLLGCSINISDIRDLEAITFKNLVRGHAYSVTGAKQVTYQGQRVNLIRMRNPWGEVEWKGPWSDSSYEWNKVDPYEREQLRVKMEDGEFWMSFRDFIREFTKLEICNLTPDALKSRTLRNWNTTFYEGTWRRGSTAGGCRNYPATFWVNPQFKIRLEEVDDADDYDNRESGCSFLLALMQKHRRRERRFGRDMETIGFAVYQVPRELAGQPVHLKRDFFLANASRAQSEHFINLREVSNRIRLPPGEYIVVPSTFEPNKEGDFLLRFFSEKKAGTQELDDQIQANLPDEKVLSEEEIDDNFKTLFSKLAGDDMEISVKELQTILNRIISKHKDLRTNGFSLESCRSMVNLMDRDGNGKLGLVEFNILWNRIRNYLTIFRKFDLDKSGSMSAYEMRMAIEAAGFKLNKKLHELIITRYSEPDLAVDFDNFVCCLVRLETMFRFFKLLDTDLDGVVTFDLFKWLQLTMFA
T3 sequence (O88456 1-268 partner): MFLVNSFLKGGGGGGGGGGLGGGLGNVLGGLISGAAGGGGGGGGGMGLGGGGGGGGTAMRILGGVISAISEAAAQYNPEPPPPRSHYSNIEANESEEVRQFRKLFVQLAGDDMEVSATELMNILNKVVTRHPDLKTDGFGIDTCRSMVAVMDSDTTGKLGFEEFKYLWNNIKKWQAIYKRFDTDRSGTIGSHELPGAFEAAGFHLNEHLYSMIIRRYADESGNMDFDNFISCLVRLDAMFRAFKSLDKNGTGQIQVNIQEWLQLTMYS
Procedure, shortened: (§2)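 Membrane fractions from mouse pons-cerebellum were resuspended in 60 mM imidazole-HCl pH 7.3 with 5 mM cysteine and 2.5 mM β-mercaptoethanol and exposed to test compound concentrations. Calpain-1 was assayed in wild-type membranes with 20 μM calcium. Calpain-2 was assayed in calpain-1 knockout membranes with 2 mM calcium. Substrate was Suc-Leu-Tyr-AMC (0.5 mM). Two experiments.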

[5] = target: T4, mouse calpain‐2 (Mus musculus, UniProt O08529); assay: Ex‐vivo calpain assay, mouse pons‐cerebellum membrane fractions, 2 mM calcium; type: biochemical; conditions: mouse brain enzymes
T4 sequence (O08529 1-700): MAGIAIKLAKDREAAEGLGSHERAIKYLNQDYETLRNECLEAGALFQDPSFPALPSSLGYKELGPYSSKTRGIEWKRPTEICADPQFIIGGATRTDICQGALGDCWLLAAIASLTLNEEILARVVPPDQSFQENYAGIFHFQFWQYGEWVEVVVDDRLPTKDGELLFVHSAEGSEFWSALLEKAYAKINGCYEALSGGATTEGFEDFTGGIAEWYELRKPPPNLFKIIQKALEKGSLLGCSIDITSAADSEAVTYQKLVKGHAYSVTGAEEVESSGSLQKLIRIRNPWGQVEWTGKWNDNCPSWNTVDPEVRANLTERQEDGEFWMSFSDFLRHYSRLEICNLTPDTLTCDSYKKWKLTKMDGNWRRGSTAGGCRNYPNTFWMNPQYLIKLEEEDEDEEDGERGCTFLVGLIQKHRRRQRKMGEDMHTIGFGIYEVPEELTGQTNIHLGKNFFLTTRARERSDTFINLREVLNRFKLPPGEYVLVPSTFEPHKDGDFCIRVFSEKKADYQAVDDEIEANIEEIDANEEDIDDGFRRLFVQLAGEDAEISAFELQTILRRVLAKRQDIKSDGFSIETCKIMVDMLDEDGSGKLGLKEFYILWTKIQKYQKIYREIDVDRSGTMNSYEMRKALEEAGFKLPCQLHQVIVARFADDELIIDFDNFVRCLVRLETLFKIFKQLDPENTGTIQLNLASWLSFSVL
T4 sequence (O88456 1-268 partner): T3 sequence (O88456 1-268 partner)
Procedure, shortened: as §2

[6] = system: calpain‐2; conditions: reported; cited from earlier work

Row | SMILES | adverse effects in Phase I [1] | Ki [2] [nM] | Ratio 1/2 (K i calpain‐1 / calpain‐2) ([3]; human enzymes) | Ki ([3]; read-out: K i for rec human calpain‐2, recombinant human calpain‐2, means ± SEM of three experiments or single experiment) [nM] | IC50 [4] [nM] | Ratio 1/2 (IC50 calpain‐1 / calpain‐2) [5] | difference in K i values for calpain‐2 vs calpain‐1 [6] [fold]
1 | O=C(NC1CC1)C(=O)C(Cc1ccccc1)NC(=O)[C@H]1CCC(=O)N1Cc1ccccc1 (stereo partly shown) [ABT‐957] | did not result in significant adverse effects |  |  |  |  |  | 
2 | CCC(NC(=O)[C@H](CC(C)C)NC(=O)OCc1ccccc1)C(=O)C(=O)NCc1cc(OC)cc(OC)c1 (stereo partly shown) [Compound C2I, Z‐Leu‐Abu‐CONH‐CH2‐C6H3(3,5‐(OMe)2)] |  | 124 ± 6 | 2.3 | 55 ± 7 | 1130 | 26 | 100
